Key:
[1] = Intrinsic clearance in human liver microsomes at 1 uM after 1 to 40 mins in presence of NADPH by LC-MS/MS analysis; type: ADME, microsome; conditions: read-out: CLH
[2] = Intrinsic clearance in rat liver microsomes at 1 uM after 1 to 40 mins in presence of NADPH by LC-MS/MS analysis; type: ADME, microsome; conditions: read-out: CLH
[3] = Total clearance in rat at 0.5 mg/kg, iv; type: ADME, organism-based; conditions: in vivo
Outline: (§1)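 Male rats given a single 0.5 mg/kg iv dose in DMSO. Unbound clearance (CLu) is total clearance divided by fu, the unbound fraction in plasma.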

[4] = Volume of distribution at steady state in rat at 0.5 mg/kg, iv; type: ADME, organism-based; conditions: in vivo, read-out: Vdss; outline: as §1
[5] = Oral bioavailability in rat at 10 mg/kg; type: ADME, organism-based; conditions: in vivo
[6] = Oral bioavailability in dog at 2 mg/kg; type: ADME, organism-based, Canis lupus familiaris; conditions: in vivo
[7] = tested on: Mus musculus; assay: Toxicity in naive C57Bl/6 mouse assessed as effect on basic locomotor movement at 30 to 300 mg/kg, po measured after 4 hrs for 60 mins by open field test; type: organism-based; conditions: in vivo
[8] = molecular target: Cytochrome P450 3A4 (Homo sapiens, UniProt P08684); assay: Inhibition of CYP3A4 (unknown origin); type: ADME
Sequence of Cytochrome P450 3A4 (P08684 whole entry): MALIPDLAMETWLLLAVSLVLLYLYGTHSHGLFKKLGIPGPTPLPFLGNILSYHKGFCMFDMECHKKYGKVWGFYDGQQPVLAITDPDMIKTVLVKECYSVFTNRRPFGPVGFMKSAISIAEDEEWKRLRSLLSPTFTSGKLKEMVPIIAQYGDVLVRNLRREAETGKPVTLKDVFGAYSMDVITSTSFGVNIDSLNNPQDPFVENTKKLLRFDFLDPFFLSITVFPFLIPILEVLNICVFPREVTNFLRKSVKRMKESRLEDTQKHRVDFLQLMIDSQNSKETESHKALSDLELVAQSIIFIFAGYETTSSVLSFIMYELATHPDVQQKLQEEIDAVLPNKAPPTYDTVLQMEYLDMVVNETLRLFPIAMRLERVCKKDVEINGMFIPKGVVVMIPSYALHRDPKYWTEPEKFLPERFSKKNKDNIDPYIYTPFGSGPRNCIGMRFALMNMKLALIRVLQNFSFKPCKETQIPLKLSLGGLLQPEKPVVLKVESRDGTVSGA

[9] = molecular target: T1, Cytochrome P450 1A2 (Homo sapiens, UniProt P05177); assay: Inhibition of CYP1A2 (unknown origin); type: ADME
T1 sequence (P05177 whole entry): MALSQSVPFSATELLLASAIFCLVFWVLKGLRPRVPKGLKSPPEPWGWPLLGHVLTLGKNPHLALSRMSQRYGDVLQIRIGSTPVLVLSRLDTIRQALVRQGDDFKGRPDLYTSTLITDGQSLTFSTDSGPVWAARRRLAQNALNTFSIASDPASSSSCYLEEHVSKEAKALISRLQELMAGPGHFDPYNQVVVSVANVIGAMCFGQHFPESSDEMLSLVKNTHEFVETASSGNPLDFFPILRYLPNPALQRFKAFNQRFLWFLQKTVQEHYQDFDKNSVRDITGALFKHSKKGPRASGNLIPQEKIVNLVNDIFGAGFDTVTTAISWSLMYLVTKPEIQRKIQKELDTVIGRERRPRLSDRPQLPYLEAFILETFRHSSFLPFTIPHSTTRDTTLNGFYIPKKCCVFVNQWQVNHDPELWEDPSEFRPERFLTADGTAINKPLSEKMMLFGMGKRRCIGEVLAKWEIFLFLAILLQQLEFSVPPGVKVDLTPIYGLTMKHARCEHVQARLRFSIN

[10] = tested on: Plasma; assay: Unbound plasma concentration in C57Bl/6 mouse at 100 mg/kg, po; type: ADME, organism-based; conditions: in vivo
[11] = molecular target: Sodium channel protein type 9 subunit alpha (Mus musculus, UniProt Q62205); assay: Inhibition of mouse Nav1.7 expressed in HEK293 cells incubated for 3 to 5 mins at -125 mV holding potential by electrophysiology assay; type: cell-based
Sequence of Sodium channel protein type 9 subunit alpha (Q62205 whole entry): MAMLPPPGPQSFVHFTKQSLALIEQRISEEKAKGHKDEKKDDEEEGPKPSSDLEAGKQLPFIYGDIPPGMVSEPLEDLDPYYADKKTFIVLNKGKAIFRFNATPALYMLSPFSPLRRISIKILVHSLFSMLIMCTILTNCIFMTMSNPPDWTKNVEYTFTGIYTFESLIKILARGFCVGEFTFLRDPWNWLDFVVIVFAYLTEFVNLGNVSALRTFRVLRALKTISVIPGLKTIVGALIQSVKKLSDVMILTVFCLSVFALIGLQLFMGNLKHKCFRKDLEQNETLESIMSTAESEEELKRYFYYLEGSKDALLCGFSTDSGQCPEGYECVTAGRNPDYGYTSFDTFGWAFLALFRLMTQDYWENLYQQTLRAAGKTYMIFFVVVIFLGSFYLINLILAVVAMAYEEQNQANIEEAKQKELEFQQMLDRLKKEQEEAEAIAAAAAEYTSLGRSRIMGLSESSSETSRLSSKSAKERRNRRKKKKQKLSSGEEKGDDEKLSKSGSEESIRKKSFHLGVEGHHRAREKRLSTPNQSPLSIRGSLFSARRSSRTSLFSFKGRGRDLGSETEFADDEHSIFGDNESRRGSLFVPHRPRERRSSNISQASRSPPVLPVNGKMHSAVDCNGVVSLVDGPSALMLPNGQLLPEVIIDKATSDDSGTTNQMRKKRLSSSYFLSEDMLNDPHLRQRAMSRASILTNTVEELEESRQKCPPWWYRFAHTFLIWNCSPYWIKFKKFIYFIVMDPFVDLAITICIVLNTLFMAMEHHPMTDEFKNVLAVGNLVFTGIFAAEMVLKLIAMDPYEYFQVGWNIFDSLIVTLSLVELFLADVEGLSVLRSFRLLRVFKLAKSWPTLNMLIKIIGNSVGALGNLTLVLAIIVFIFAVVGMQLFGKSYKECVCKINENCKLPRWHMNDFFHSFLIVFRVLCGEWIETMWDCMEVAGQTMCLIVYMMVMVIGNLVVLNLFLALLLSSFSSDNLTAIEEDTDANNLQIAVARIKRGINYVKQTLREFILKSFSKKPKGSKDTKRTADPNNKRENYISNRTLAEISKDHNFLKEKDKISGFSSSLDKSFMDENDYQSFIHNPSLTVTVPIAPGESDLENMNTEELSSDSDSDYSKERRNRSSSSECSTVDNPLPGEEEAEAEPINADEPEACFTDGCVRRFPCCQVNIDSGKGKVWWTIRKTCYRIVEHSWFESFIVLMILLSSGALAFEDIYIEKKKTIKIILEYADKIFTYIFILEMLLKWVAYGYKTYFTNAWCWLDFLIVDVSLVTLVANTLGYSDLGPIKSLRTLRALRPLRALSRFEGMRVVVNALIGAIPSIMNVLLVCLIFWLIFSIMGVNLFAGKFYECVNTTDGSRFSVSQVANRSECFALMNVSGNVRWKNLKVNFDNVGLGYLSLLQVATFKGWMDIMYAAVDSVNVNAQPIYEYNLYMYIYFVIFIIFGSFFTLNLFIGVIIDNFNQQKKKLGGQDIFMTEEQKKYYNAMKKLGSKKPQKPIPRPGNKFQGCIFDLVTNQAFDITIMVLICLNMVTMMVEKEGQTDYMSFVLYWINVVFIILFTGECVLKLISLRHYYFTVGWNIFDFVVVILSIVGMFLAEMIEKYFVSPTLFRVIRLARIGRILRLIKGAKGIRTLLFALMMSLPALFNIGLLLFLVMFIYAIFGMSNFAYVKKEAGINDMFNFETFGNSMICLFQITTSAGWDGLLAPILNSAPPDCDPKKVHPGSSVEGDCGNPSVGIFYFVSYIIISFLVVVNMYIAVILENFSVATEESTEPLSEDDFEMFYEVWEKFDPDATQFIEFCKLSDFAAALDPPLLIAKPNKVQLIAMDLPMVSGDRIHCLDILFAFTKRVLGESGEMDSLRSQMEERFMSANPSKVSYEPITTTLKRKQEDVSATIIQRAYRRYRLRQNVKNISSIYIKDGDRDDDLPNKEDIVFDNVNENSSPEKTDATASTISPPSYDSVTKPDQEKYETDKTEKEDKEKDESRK

**Q.** For COc1cc(-c2cccc(C(F)(F)F)c2)c(F)cc1-c1nccc2cc(S(=O)(=O)Nc3ccon3)ccc12, which microsomal CLint at 1 µM [1] is on record?
**A.** < 14 µL/min/mg

**Q.** What about the microsomal CLint at 1 µM [2] of the same molecule?
**A.** < 14 µL/min/mg

**Q.** What about the clearance [3] of the same molecule?
**A.** 3.83 mL/min/kg

**Q.** What about the Vd [4] of the same molecule?
**A.** 2.1 L/kg

**Q.** And the bioavailability [5]?
**A.** 54%

**Q.** And the bioavailability [6]?
**A.** 63%

**Q.** What about the Activity [7] of the same molecule?
**A.** Non-Toxic

**Q.** And the IC50 [8]?
**A.** > 15 µM

**Q.** What about the IC50 [9] of the same molecule?
**A.** > 15 µM

**Q.** And the “Cp(f)” value [10]?
**A.** 1230 nM

**Q.** What about the IC50 [11] of the same molecule?
**A.** 0.036 µM
